Results from PubChem BioAssay.
The source made the active and inactive calls.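 The calls were made as follows, unless noted: active = visual image review flags a hit and inhibition of aggregation exceeds 20%; inconclusive = visual hit but inhibition at or below 20%; inactive = no hit on visual image review.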

How the values were obtained:
[1] = inhibitors of TNFa-induced NFkB p65 translocation, primary screen, imaging, HUVEC, MLSMR starter and 10KST1 sets (AID 438;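 active = inhibition above 20% together with a positive visual image hit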;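 also: compound added about 3h40 before a 20 min TNFalpha stimulation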;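 as to inhibition: signal is the nuclear over cytoplasmic p65 intensity ratio per well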); conditions: HUVEC TNFa-induced p65 nuclear translocation; cell count: measured here: nuclei count (cytotoxicity indicator), at 2.08 µM; inhibition: at 2 µM, stronger effect = higher value, 0% TNFa-plus-vehicle, 100% no-TNFa wells
[2] = reduction of polyQ htt aggregates in cells – imaging, exon1htt(103Q)mCFP cells, high-content imaging, primary screen (AID 483); conditions: exon1htt(103Q)mCFP cell line, aggregate imaging, at 2 µM; inhibition of aggregation: stronger effect = higher value; nuclei count: measured here: cell count, toxicity;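 also: compound exposure lasted 3 days before fixation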;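 as to nuclei count: percent of the per-plate median nuclei count of sample wells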
[3] = endothelial E-selectin expression blockers – imaging, HUVEC, immunofluorescence, MLSMR starter and 10KST1 sets, primary screen (AID 487;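 active = visually confirmed hit in the image check and inhibition above 20%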;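 as to inhibition: signal is fraction of cell area covered by stained E-selectin grains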;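 as to nuclei count: 100% = median nuclei count of all wells on the same plate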); conditions: HUVEC TNFalpha-induced E-selectin immunofluorescence imaging, at 2 µM; inhibition: stronger effect = higher value; nuclei count: measured here: cell number, toxicity
[4] = biological target: Voltage-gated potassium channel subunit beta-2 (Rattus norvegicus) (UniProt P62483); experiment: inhibitors of rat Kvbeta2 reductase activity – biochemical, NADPH fluorescence, primary screen (AID 622;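 active = fluorescence slope higher than the sample average by over 3 SD, cut at about -0.22 in these data, passing the limit was not always enough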;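 also: slope of raw intensity against log time taken from 70 to 1610 s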); conditions: recombinant KvBeta, 4-cyanobenzaldehyde reduction, at 10 µM, stronger effect = higher value
Sequence of Voltage-gated potassium channel subunit beta-2 (Rattus norvegicus) (P62483 whole entry, looked up): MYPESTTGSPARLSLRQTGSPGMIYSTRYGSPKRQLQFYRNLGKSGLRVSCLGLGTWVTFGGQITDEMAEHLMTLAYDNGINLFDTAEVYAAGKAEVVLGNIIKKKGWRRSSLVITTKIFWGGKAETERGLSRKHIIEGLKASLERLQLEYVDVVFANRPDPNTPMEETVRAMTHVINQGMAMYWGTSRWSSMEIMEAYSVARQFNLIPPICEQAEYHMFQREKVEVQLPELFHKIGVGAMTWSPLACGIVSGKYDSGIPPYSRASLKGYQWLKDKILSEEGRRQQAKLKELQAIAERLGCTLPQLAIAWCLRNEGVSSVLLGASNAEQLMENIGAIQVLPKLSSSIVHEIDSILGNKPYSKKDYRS

[5] = biological target: Voltage-gated potassium channel subunit beta-2 (Rattus norvegicus) (UniProt P62483); experiment: enhancers of rat Kvbeta2 NADPH turnover – biochemical, NADPH fluorescence, primary screen (AID 623;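 active = NADPH fluorescence slope more negative than the mean of all samples by about 3 SD, 99.7% confidence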;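 also: fluorescence intensity change per second fitted from 20 to 320 s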); conditions: Recombinant KvBeta, NADPH fluorescence decrease slope, 10 min; at 10 µM; stronger effect = lower value
[6] = biological target: Alpha-2C adrenergic receptor (Homo sapiens) (UniProt P18825); experiment: compounds altering alpha2C-coupled GIRK flux – cell-based, HEK293 alpha2C/GIRK1/2, thallium flux, primary screen (AID 624;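 active = fluorescence slope after compound addition differing from the mean of all screened samples at 99.7% confidence, in either direction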;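 also: slope of fluorescence ratio to pre-addition baseline per second over 15 to 24 s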); conditions: thallium flux BTC fluorescence, at 10 µM, actives lie on both sides
Sequence of Alpha-2C adrenergic receptor (Homo sapiens) (P18825 whole entry, looked up): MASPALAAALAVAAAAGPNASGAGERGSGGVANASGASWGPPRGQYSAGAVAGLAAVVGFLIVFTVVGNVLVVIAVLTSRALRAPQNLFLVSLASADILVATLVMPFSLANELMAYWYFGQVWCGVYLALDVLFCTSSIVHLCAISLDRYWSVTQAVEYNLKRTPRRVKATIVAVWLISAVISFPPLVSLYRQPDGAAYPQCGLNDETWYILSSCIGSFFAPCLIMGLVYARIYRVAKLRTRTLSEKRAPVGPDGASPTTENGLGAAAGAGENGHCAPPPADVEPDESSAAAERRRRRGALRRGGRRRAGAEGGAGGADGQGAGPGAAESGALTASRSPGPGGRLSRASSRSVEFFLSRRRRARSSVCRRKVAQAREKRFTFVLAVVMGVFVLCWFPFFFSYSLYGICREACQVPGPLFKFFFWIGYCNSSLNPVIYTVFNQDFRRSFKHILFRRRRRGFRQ

[7] = inhibitors of larval lipid processing in zebrafish, primary screen, whole organism, PED6 fluorescence, gall bladder and intestine (AID 686;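 active = a full or partial loss of lipid-probe fluorescence in the fish gall bladder, intestine or both, judged by eye; inactive = no fluorescence loss, or compound toxic to the fish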;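 also: larvae 5 to 7 days old with five fish per well; signal comes from phospholipase A2 cleavage of quenched PED6 carried via bile; overnight exposure to compound and PED6 before scoring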); conditions: Zebrafish larvae PED6 lipid processing, fluorescence scoring; screened at 20 µM (by protocol)
Procedure, shortened: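 system = live zebrafish larvae aged 5-7 days, whole organism | probe or stimulus = ingested quenched lipid PED6 at 100 nM | doses = 20 µM single dose | timing = overnight exposure | detection = fluorescence microscopy with visual scoring of gall bladder and intestine | read-out = visual per-well fluorescence inhibition score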

[8] = blockers of RIG-like receptor reporter activation – cell-based, Sendai virus stimulus, luciferase, 10K MLSCN set, TLR/RLR signaling modifier project, primary screen (AID 602276;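 active = inhibition at or above 50% at 10 µM; inactive = inhibition below 50%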;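 also: firefly luciferase from ISG56 promoter only with Renilla not read in this screen; 0% = Sendai virus plus DMSO and 100% = medium plus DMSO without virus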); conditions: HEK293 RL24 IRF3 luciferase reporter, at 10 µM, stronger effect = higher value
[9] = TLR3 IRF3 reporter activation blockers – cell-based, poly I:C stimulus, luciferase, 10K MLSCN set, primary screen (AID 602277;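 active = inhibition of the reporter signal at or above 50%; inactive = inhibition below 50%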); conditions: HEK293-TLR3 RL24 IRF3 luciferase reporter, at 10 µM, stronger effect = higher value

Structure (SMILES)	cell count [1]	inhibition [1]	inhibition of aggregation [2]	nuclei count [2] [%]	inhibition [3]	nuclei count [3] [%]	fluorescence slope [4]	NADPH fluorescence slope [5]	slope [6]	outcome [7]	inhibition [8]	inhibition [9]
COc1cc(C(=O)OCc2cc3ccccc3[nH]c2=O)cc(OC)c1OC	833	-3.9% (inactive)	-3.9% (inactive)	99.3	-38.9% (inactive)	102	-0.356 (inactive)	-4.1e-05 (inactive)	0.00585 (inactive)	inactive	17.4% (inactive)	18.2% (inactive)
CNC(=O)CSc1nc2c(c(=O)n(C)c(=O)n2C)n1Cc1ccc(C)cc1	346	4% (inactive)	15.9% (inactive)	80.4	-12.3% (inactive)	88.8	-0.37 (inactive)	-5.6e-05 (inactive)	0.00619 (inactive)	inactive	6.2% (inactive)	24.5% (inactive)
CC(C)c1cc(C(=O)Nc2cccnc2)no1	250	-2.8% (inactive)	-12.9% (inactive)	103	-9.6% (inactive)	115	-0.398 (inactive)	-6.1e-05 (inactive)	0.00525 (inactive)	inactive	-22.1% (inactive)	-67.3% (inactive)
O=C(O)c1ccc(C2SCC(=O)N2Cc2ccccc2)cc1 (configuration not stated)	323	-0.4% (inactive)	15.9% (inactive)	57.9	7.3% (inactive)	101	-0.382 (inactive)	1.2e-05 (inactive)	0.00611 (inactive)	inactive	-6.17% (inactive)	0.315% (inactive)
O=C(CCn1[nH]c(=O)c2ccccc2c1=O)NCCO	588	-6.5% (inactive)	0.4% (inactive)	97.8	-35.4% (inactive)	71.1	-0.361 (inactive)	-5.6e-05 (inactive)	0.00681 (inactive)	inactive	1.06% (inactive)	-8.68% (inactive)
NS(=O)(=O)c1ccc(NC(=O)CSc2nnc(Cc3cccs3)n2-c2ccccc2)cc1	253	-10.8% (inactive)	7.5% (inactive)	73.5	-24.9% (inactive)	100	-0.45 (inactive)	-4.3e-05 (inactive)	0.00519 (inactive)	inactive	17.4% (inactive)	21.4% (inactive)
Cc1cccc(-n2ncc3c(NCc4cccs4)ncnc32)c1	667	6.7% (inactive)	0.1% (inactive)	99.5	-119% (inactive)	108	-0.458 (inactive)	-2.6e-05 (inactive)	0.00473 (inactive)	inactive	-36.3% (inactive)	-95% (inactive)
COC(=O)CSc1nnc(-c2ccc(OC)cc2OC)o1	609	6.3% (inactive)	6.1% (inactive)	109	44.6% (inactive)	90.8	-0.397 (inactive)	-5.2e-05 (inactive)	0.00519 (inactive)	inactive	13.1% (inactive)	10.4% (inactive)
COc1cc(SC)ccc1C(=O)Nc1ccccc1C#N	417	3.9% (inactive)	-95.3% (inactive)	2.1	-147% (inactive)	111	-0.449 (inactive)	-1.3e-05 (inactive)	0.00527 (inactive)	inactive	-42.4% (inactive)	-61.5% (inactive)
CN(Cc1ccccc1)C(=O)c1cc(-c2ccc(Br)cc2)on1	318	2.4% (inactive)	14.9% (inactive)	107	19.7% (inactive)	110	-0.399 (inactive)	-3.6e-05 (inactive)	0.00441 (inactive)	inactive	-49.5% (inactive)	-116% (inactive)
Cc1cccc(N(CC(=O)N2CCCC2)S(=O)(=O)c2ccccc2)c1C	288	-2.3% (inactive)	23.9% (inactive)	87.6	-156% (inactive)	98.1	-0.423 (inactive)	-4.5e-05 (inactive)	0.00511 (inactive)	inactive	-11.4% (inactive)	-6.79% (inactive)
CCC(=O)Oc1ccc(C/C(=N\O)c2ccc(O)cc2O)o1	405	1.5% (inactive)	24.3% (inactive)	95.9	-54.6% (inactive)	115	-0.502 (inactive)	4.5e-05 (inactive)	0.00444 (inactive)	inactive	-8.2% (inactive)	-21.3% (inactive)
O=S(=O)(c1cccc2c(S(=O)(=O)N3CCCC3)cccc12)N1CCCC1	250	-13.4% (inactive)	-7.2% (inactive)	118	-17.4% (inactive)	88.6	-0.355 (inactive)	6.6e-06 (inactive)	0.00452 (inactive)	inactive	18.2% (inactive)	21.9% (inactive)
COc1cc(C(=O)Nc2cc(-c3ccccc3)[nH]n2)cc(OC)c1OC	456	-6.3% (inactive)	15.9% (inactive)	94.3	-41% (inactive)	114	-0.385 (inactive)	-4.1e-05 (inactive)	0.00552 (inactive)	inactive	22.1% (inactive)	33.8% (inactive)
Cc1cnc(C(=O)Nc2ccccc2-n2cccc2)cn1	426	6% (inactive)	-9.1% (inactive)	107	-157% (inactive)	115	-0.379 (inactive)	-5.7e-05 (inactive)	0.00535 (inactive)	inactive	-12.6% (inactive)	0.535% (inactive)
Cc1cc(C)nc(-n2nc(C)cc2NC(=O)c2ccc(Br)o2)n1	442	-7.3% (inactive)	18.7% (inactive)	90.1	21.7% (inactive)	105	-0.374 (inactive)	-5.8e-05 (inactive)	0.00507 (inactive)	inactive	-4.98% (inactive)	20.1% (inactive)
Cc1cc(C(=O)CSc2nnc(-c3ccccc3)n2C)c(C)n1C	403	4.4% (inactive)	3.6% (inactive)	88.2	-5.3% (inactive)	107	-0.477 (inactive)	-5.5e-05 (inactive)	0.00512 (inactive)	inactive	-0.894% (inactive)	78.4% (active)
Nn1c(SCC(=O)Nc2ccccc2)nnc1-c1cccnc1	502	-4.8% (inactive)	11% (inactive)	126	7% (inactive)	118	-0.363 (inactive)	-3.7e-05 (inactive)	0.00741 (inactive)	inactive	-6.03% (inactive)	-3.73% (inactive)
Cc1cccc(OCC(=O)Nc2ccc(N3CCCC3)cc2)c1C	553	-2.5% (inactive)	-18.4% (inactive)	93.1	-53.5% (inactive)	83.5	-0.37 (inactive)	-6.9e-05 (inactive)	0.005 (inactive)	inactive	7.46% (inactive)	6.78% (inactive)
CC1=C(C(=O)N2CCOCC2)C(c2ccccc2F)C2=C(CCCC2=O)N1 (configuration not stated)	401	-0.8% (inactive)	-15% (inactive)	111	-24.5% (inactive)	121	-0.314 (inactive)	4.2e-06 (inactive)	0.00583 (inactive)	inactive	3.26% (inactive)	6.93% (inactive)
O=C(NCCCN1CCCC1=O)c1cccnc1	364	2.5% (inactive)	-3.8% (inactive)	108	35.2% (inactive)	100	-0.432 (inactive)	-4.3e-06 (inactive)	0.00372 (inactive)	inactive	-11.4% (inactive)	-7.12% (inactive)
